Data set [1] concerns Akt. Kind of data set: Western blot of HUVECs, phosphorylated Akt. The class given is cell-based, human. Particulars: co-treatment with PEG-Ex4. In a few lines: (§1)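 HUVEC lysates were prepared in RIPA buffer and protein was quantified by BCA. Proteins were resolved by SDS-PAGE and transferred to nitrocellulose, then blocked in 5% milk. Blots were probed overnight at 4 °C with anti-VEGF or anti-pAkt plus anti-β-actin, followed by secondary antibodies. Detection was by chemiluminescence on X-ray film. pAkt blots were stripped at 50 °C for 30 min and reprobed for total Akt. Data are mean ± SEM.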
For orientation: Immunoblotting shows a protein as a band on a membrane.

Data set [2] has as its system VEGF. Kind of data set: Western blot of HUVECs, VEGF. The conditions noted are these: co-treatment with PEG-Ex4. It counts as cell-based, human. In outline:
as §1

For data set [3] the following is noted: breakdown by dipeptidyl peptidase-4 (DPP4); no reference given for the value; cited from earlier work.

On to `O=c1cc(N2CCOCC2)oc2c(-c3ccccc3)cccc12` [LY294002], for which the “effect of PEG-Ex4 on p-Akt in HUVECs, inhibition by co-treatment” value in data set [1] is given as “abolished the effect of PEG-Ex4 on p-Akt”. Further, the “effect of PEG-Ex4 on VEGF expression in HUVECs, inhibition by co-treatment” value in data set [2] is listed as “abolished”.
With exendin-4(9-39), the “effect of PEG-Ex4 on p-Akt in HUVECs, inhibition by co-treatment” value in data set [1] is “abolished the effect of PEG-Ex4 on p-Akt”. Moreover, in data set [2], the “effect of PEG-Ex4 on VEGF expression in HUVECs, inhibition by co-treatment” value is listed as “abolished”.
For the compound glucagon-like peptide-1 [GLP-1], the “half-life, in words” value in data set [3] is listed as “a few minutes”.

Values taken from article PMC4279188 (Theranostics, 2015).
